Experimental data: article PMC8265595 (Neuropharmacology, 2020)
Values joined by “and” are separate entries in the source; they are usually repeats but may differ in a detail not shown here. Identical values can stand only once.

What was measured:
[1] = molecular target: T1, α1β2γ2 GABAA receptor (Homo sapiens, UniProt P14867+P18507+P47870); experiment: Synergy with diazepam, α1β2γ2 in Ltk cells, isobolographic analysis; format: cell-based; conditions: for concentration applied alone required to reach 150% effect level: α1β2γ2, isobologram
T1 sequence (P14867 28-456): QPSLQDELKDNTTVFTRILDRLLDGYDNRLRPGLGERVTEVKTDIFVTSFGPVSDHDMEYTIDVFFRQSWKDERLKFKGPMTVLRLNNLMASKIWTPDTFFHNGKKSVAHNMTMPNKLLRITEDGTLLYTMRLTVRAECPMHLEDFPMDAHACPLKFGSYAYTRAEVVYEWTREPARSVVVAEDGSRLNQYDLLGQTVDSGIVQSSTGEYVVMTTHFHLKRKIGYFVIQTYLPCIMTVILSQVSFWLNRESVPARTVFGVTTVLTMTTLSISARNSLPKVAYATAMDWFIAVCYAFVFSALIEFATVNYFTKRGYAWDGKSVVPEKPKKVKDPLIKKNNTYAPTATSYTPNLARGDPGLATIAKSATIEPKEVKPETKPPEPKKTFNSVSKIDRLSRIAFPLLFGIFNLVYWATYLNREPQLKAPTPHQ
T1 sequence (P47870 25-512 limits assumed): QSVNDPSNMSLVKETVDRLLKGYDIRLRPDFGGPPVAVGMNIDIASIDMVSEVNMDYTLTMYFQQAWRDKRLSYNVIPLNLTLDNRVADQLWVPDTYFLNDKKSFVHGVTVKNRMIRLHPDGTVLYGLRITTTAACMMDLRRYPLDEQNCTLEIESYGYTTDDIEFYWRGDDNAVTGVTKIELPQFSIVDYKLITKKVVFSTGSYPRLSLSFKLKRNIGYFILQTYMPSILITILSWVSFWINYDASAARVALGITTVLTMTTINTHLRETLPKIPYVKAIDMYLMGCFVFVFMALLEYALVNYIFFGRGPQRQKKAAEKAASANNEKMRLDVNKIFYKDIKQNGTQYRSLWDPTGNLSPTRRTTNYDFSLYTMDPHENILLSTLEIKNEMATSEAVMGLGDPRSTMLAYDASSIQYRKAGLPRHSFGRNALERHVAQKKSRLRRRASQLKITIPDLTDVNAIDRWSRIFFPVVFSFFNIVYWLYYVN
T1 sequence (P18507 40-475): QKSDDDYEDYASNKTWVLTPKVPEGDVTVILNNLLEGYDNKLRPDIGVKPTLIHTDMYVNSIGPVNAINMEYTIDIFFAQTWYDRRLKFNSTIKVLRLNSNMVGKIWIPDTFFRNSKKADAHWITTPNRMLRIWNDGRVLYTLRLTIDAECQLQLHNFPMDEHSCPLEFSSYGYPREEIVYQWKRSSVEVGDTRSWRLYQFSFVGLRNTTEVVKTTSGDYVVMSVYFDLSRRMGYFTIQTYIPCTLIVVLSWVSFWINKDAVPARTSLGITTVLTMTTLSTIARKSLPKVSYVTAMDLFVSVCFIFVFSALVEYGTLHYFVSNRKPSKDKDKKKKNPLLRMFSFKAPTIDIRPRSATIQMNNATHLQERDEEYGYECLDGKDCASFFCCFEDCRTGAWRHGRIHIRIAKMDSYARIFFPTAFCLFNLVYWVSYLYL

[2] = system: glycine; conditions: 10 μM, ref Martinez-Botella et al., 2017; cited from earlier work
[3] = system: β-band EEG power; experiment: PharmacoEEG, β-band EEG power and sleep/wake; format: in vivo; conditions: rat; for sleep time: p < 0.05
Outline: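 Adult male Sprague Dawley rats (n = 7 per group) with implanted epidural EEG screw electrodes and EMG were tested after 2 weeks' recovery. After 1 h baseline, they received test compound (0.3, 3 or 20 mg/kg) or vehicle (30% SBECD) PO, followed by 6 h continuous EEG. Sleep/wake was scored in 10 s epochs from EEG/EMG and checked by a blinded expert. Analysis used one-way ANOVA and two-way repeated-measures ANOVA vs vehicle.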

[4] = molecular target: human recombinant α6β3δ GABAA receptor (Homo sapiens, UniProt P28472+Q16445); experiment: Two electrode voltage clamp, α6β3δ in Xenopus oocytes; format: cell-based
Outline: (§1)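 Xenopus oocytes expressing subunit cDNA; two-electrode voltage clamp at −80 mV, 18 °C, superfused with OR2 medium pH 7.4. Submaximal GABA given alone for 15 s, then co-applied with test compound at half-log steps 0.1–10 μM (0.3% DMSO). GABA: 10 μM for α1β1γ2, 3 μM for α6β3δ. n = 3 cells per concentration. Potentiation = peak amplitude with test compound / GABA alone ×100.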

[5] = molecular target: human recombinant α3β3γ2 GABAA receptor (Homo sapiens, UniProt P28472+P34903); experiment: IonWorks Barracuda patch clamp, α3β3γ2 in HEK cells; format: cell-based
human recombinant α3β3γ2 GABAA receptor, sequence (P34903 29-492): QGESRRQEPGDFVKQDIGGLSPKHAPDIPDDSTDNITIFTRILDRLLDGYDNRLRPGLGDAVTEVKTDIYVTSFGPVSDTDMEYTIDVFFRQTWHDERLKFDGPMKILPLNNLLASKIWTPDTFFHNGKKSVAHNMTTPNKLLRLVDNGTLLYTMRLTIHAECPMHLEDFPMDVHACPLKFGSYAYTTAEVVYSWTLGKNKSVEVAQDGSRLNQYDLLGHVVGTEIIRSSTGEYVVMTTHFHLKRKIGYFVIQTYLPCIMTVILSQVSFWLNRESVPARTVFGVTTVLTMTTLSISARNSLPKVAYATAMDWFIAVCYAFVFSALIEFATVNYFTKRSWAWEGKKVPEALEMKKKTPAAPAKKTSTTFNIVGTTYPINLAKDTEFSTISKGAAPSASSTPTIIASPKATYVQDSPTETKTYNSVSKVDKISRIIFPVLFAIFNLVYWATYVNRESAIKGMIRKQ
human recombinant α3β3γ2 GABAA receptor, sequence (P28472 26-473): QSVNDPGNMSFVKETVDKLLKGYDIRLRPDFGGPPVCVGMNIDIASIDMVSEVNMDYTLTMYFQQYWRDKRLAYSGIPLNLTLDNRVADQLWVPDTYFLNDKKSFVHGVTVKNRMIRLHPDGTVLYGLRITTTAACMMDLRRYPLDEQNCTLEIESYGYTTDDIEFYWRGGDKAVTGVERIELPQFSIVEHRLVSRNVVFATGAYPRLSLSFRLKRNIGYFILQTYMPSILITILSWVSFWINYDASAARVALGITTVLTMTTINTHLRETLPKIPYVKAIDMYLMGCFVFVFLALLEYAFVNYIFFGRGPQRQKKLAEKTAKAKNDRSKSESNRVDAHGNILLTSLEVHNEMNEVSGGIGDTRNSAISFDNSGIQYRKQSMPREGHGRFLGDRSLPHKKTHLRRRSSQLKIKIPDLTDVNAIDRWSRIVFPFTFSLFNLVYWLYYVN
human recombinant α3β3γ2 GABAA receptor, sequence (P18507 40-475 partner): as the sequence (P18507 40-475) above
Outline: (§2)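 HEK cells stably expressing human receptors; automated perforated-patch whole-cell recording at −70 mV. Extracellular buffer pH 7.4; KCl-based intracellular solution pH 7.2. Submaximal GABA applied alone, then co-applied with test compound at half-log steps 0.01–30 μM (0.3% DMSO, 0.02% Cremophor); n = 4 per concentration. GABA: 5 μM α1β3γ2, 2 μM α2β3γ2, 12.5 μM α3β3γ2, 2 μM α5β3γ2. Potentiation = peak with test compound / peak with GABA alone ×100.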

[6] = system: transient receptor potential cation channel subfamily V member 1 receptor; conditions: 10 μM; ref Martinez-Botella et al., 2017; cited from earlier work
[7] = system: PTZ-induced seizures; experiment: Pentylenetetrazole-induced seizures; format: in vivo, mouse; conditions: vehicle 751 ± 67 s
[8] = molecular target: human recombinant α5β3γ2 GABAA receptor (Homo sapiens, UniProt P28472+P31644); experiment: IonWorks Barracuda patch clamp, α5β3γ2 in HEK cells; format: cell-based
human recombinant α5β3γ2 GABAA receptor, sequence (P31644 32-462): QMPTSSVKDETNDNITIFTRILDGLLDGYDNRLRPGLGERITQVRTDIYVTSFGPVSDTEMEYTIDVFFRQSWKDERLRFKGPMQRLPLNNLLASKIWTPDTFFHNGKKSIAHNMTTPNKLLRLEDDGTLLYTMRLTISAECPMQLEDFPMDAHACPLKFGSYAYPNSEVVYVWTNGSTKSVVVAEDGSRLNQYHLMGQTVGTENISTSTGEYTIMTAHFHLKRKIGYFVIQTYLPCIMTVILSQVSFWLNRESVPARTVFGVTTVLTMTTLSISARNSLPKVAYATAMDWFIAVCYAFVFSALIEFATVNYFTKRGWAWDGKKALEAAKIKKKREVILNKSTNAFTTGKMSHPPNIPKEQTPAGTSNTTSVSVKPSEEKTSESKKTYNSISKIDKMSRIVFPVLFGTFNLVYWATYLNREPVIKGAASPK
human recombinant α5β3γ2 GABAA receptor, sequence (P28472 26-473): as the sequence (P28472 26-473) above
human recombinant α5β3γ2 GABAA receptor, sequence (P18507 40-475 partner): as the sequence (P18507 40-475) above
Outline: as §2

[9] = Plasma and brain concentrations in PTZ behavioral study; format: in vivo; conditions: mouse, between 0.3 and 1 mg/kg PO
Outline: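 Plasma and brain were collected from a subset of PTZ-study mice plus satellite PK mice (n = 3–4 per dose) after PO dosing. Brain was homogenized in 3 vol PBS, extracted by acetonitrile protein precipitation with internal standard, and quantified by LC-MS/MS against a spiked calibration curve.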

[10] = Brain and plasma pharmacokinetics after single IP or PO dose; format: in vivo, mouse; conditions: for time of maximum plasma concentration (Cmax) post dose: CD1 mouse; for Cmax / bioavailability: male, CD-1, mouse, plasma, 10 mg/kg
Outline: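 Adult male CD-1 mice received a single 10 mg/kg dose: IP in 15% HP-β-CD or PO in 30% SBECD. Sampling: IP at 0.5–8 h (n = 2 per time point); PO at 0.167–12 h (n = 3 per time point). Plasma (K2 EDTA) and snap-frozen brain were collected. Brain was homogenized in 3 vol PBS, extracted by acetonitrile precipitation with internal standard, and assayed by LC-MS/MS (C18, water:methanol gradient, positive MRM). Brain:plasma ratio from a single point at 1 h.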

[11] = molecular target: human recombinant α1β1γ2 GABAA receptor (Homo sapiens, UniProt P14867+P18505); experiment: Two electrode voltage clamp, α1β1γ2 in Xenopus oocytes; format: cell-based
human recombinant α1β1γ2 GABAA receptor, sequence (P14867 28-456): as the sequence (P14867 28-456) above
human recombinant α1β1γ2 GABAA receptor, sequence (P18505 26-474): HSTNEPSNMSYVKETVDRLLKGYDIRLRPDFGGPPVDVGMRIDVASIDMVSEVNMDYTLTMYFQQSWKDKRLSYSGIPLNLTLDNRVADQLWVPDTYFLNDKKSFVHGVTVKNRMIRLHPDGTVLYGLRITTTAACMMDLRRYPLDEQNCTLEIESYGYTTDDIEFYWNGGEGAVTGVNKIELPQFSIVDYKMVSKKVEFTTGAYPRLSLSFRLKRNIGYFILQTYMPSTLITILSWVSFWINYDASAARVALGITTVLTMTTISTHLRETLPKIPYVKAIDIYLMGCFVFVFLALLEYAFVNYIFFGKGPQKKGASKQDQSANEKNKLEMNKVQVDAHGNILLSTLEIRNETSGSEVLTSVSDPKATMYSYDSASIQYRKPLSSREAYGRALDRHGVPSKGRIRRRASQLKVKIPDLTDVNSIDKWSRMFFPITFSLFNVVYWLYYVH
human recombinant α1β1γ2 GABAA receptor, sequence (P18507 40-475 partner): as the sequence (P18507 40-475) above
Outline: as §1

[12] = molecular target: human recombinant α1β3γ2 GABAA receptor (Homo sapiens, UniProt P14867+P28472); experiment: IonWorks Barracuda patch clamp, α1β3γ2 in HEK cells; format: cell-based
human recombinant α1β3γ2 GABAA receptor, sequence (P14867 28-456): as the sequence (P14867 28-456) above
human recombinant α1β3γ2 GABAA receptor, sequence (P28472 26-473): as the sequence (P28472 26-473) above
human recombinant α1β3γ2 GABAA receptor, sequence (P18507 40-475 partner): as the sequence (P18507 40-475) above
Outline: as §2

[13] = system: dentate granule cells; experiment: Acute hippocampal slice recording, tonic current and sIPSCs after washout; format: cell-based, mouse; conditions: for tonic current density: 15 min pre-incubation, 30–50 min wash; for sIPSC amplitude / sIPSC decay: after 30–50 min wash
Outline: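 Acute brain slices from postnatal day 21 C57 mice were held in a holding chamber with 0.1 or 1 μM test compound for 15 min. They were then perfused (2 mL/min) with oxygenated ACSF for 30–50 min before whole-cell patch clamp of dentate granule cells (n = 6–7). Tonic current is the baseline shift with 100 μM picrotoxin, divided by capacitance. sIPSCs were inspected visually and only single-peak events were kept.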

[14] = molecular target: human recombinant α2β2γ2 GABAA receptor (Homo sapiens, UniProt P47869+P47870); experiment: Whole cell patch clamp, GABA-evoked currents, α2β2γ2 in Ltk cells; format: cell-based
Outline: (§3)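 Whole-cell patch clamp at −80 mV in Ltk cells (stable α1β2γ2, n = 7; α2β2γ2, n = 3) or CHO cells (transient α4β3δ, n = 6). Each cell received test compound (0.1% DMSO) sequentially at 0.01–10 μM, 30 s before each 2 s pulse of 2 μM GABA. Gravity-fed perfusion, exchange within 300–500 ms. For δ-containing cells, DS-2 was applied at the end to confirm δ expression. Potentiation = peak ratio ×100.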

[15] = system: 22 nuclear hormone receptors; conditions: ref Martinez-Botella et al., 2017; cited from earlier work
[16] = molecular target: human recombinant α2β3γ2 GABAA receptor (Homo sapiens, UniProt P28472+P47869); experiment: IonWorks Barracuda patch clamp, α2β3γ2 in HEK cells; format: cell-based
Outline: as §2

[17] = Phase 1, healthy volunteers, ref Hoffmann et al., 2019, cited from earlier work
[18] = molecular target: T2, α4β3δ GABAA receptor (Homo sapiens, UniProt P28472+P48169); experiment: Whole cell patch clamp, GABA-evoked currents, α4β3δ in CHO cells; format: cell-based
T2 sequence (P48169 36-554): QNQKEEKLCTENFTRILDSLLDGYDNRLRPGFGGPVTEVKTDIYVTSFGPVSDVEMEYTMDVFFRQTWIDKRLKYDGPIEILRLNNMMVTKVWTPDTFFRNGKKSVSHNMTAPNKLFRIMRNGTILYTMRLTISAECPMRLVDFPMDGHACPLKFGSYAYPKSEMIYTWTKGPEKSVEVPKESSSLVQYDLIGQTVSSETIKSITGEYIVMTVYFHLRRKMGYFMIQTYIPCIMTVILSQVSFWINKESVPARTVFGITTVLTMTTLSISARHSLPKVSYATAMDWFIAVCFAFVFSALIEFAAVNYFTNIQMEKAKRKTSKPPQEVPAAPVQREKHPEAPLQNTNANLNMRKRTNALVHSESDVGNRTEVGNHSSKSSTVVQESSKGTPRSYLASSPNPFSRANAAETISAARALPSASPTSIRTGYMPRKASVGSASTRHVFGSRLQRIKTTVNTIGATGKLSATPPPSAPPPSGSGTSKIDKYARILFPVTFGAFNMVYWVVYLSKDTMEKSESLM
T2 sequence (P28472 26-473): as the sequence (P28472 26-473) above
T2 sequence (O14764 17-452 partner limits assumed): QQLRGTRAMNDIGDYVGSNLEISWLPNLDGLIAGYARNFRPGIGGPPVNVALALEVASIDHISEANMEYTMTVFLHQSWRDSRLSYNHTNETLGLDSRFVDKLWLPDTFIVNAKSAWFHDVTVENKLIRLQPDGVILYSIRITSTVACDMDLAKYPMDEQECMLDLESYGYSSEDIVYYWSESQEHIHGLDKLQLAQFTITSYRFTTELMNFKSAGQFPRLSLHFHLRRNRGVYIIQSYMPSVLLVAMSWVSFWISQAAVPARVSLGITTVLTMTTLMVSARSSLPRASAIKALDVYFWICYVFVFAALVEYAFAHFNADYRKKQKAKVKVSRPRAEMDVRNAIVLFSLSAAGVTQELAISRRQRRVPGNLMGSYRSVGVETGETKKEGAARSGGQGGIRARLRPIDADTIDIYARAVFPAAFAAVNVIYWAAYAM
Outline: as §3

[19] = molecular target: T1, α1β2γ2 GABAA receptor; experiment: Whole cell patch clamp, GABA-evoked currents, α1β2γ2 in Ltk cells; format: cell-based
Outline: as §3

[20] = system: sigma; conditions: 10 μM, ref Martinez-Botella et al., 2017; cited from earlier work
[21] = molecular target: T2, α4β3δ GABAA receptor; experiment: Synergy with diazepam, α4β3δ in CHO cells; format: cell-based
[22] = system: 8 cardiac ion channels; conditions: ref Martinez-Botella et al., 2017; cited from earlier work
[23] = system: other ion channel and hormone receptors, including AMPA and NMDA; conditions: ref Martinez-Botella et al., 2017; cited from earlier work
[24] = Plasma concentrations in rats designated for pharmacokinetic analysis; format: in vivo; conditions: rat, po
[25] = molecular target: T1, α1β2γ2 GABAA receptor; experiment: P4S concentration-response with and without 200 nM zuranolone, Ltk cells; format: cell-based; conditions: for EC50: EC50 of P4S, α1β2γ2, Ltk cells
Outline: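 Ltk cells stably expressing α1β2γ2; whole-cell patch clamp at −80 mV, n = 11. P4S was applied at 0.1–1000 μM in log steps, with or without a fixed 200 nM test compound. Currents were normalized to the maximum current from a saturating GABA concentration.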

C[C@@]1(O)CC[C@H]2[C@H](CC[C@@H]3[C@@H]2CC[C@]2(C)[C@@H](C(=O)Cn4cc(C#N)cn4)CC[C@@H]32)C1 [zuranolone, 3α-Hydroxy-3β-methyl-21-(4-cyano-1H-pyrazol-1’-yl)-19-nor-5β-pregnan-20-one]
EC50 [1]: 844 nM
concentration required to potentiate the current greater than 150% ([1]; α1β2γ2, coapplied with 100 nM DZP): 10 nM
interaction of zuranolone and DZP by isobolographic analysis ([1]; α1β2γ2, coapplied zuranolone and DZP): synergistically
maximal potentiation ([1]; α1β2γ2, in the presence of 100 nM DZP): 1084%
concentration applied alone required to reach 150% effect level [1]: 315 nM
maximal potentiation ([1]; α1β2γ2, without DZP): 511%
inhibition of radioligand binding [2]: 57%
sleep or wake time ([3]; 0.3 mg/kg PO): No changes in sleep or wake time
β-band EEG power relative to vehicle ([3]; 0.3 mg/kg PO, p = 0.58): did not elicit a significant increase
time of β-band EEG power peak post dose ([3]; 3 mg/kg PO): approximately 0.5 h
β-band EEG power at one hour vs vehicle ([3]; 3 mg/kg PO, p < 0.0005): significantly greater than vehicle
sleep time ([3]; 3 mg/kg PO): increased sleep time during the first hour
time of β-band EEG power peak ([3]; 20 mg/kg PO): ≤ 30 min
sleep time ([3]; 20 mg/kg PO): increased time spent in sleep during all three hours
β-band EEG power at one hour vs vehicle ([3]; 20 mg/kg PO, p = 0.79): not significantly different from vehicle
EC50 [4]: 780 nM
EC50 [5]: 293 nM
Emax ([5]; HEK293): 291%
antagonist activity [6]: 96%
latency to tonic seizures ([7]; mouse, 0.3 mg/kg PO, non-significant trend (p = 0.06)): 1033 ± 179 s
latency to tonic seizures ([7]; mouse, 1, 3, and 10 mg/kg PO, 60 min prior to 120 mg/kg PTZ): ≥ 1688 ± 56 s
EC50 [8]: 298 nM
Emax ([8]; HEK293): 534%
brain concentrations [9]: 60 to 143 ng/g
time of maximum plasma concentration (Cmax) post dose ([10]; 10 mg/kg IP): 30 min
time of maximum plasma concentration (Cmax) post dose ([10]; 10 mg/kg PO): 30 min
Cmax ([10]; ip): 3200 ng/mL
bioavailability ([10]; ip): 89%
Cmax ([10]; po): 1340 ng/mL
bioavailability ([10]; po): 62%
EC50 [11]: 1260 nM
EC50 [12]: 390 nM
Emax ([12]; HEK293): 684%
tonic current density ([13]; 0.1 μM): 2.48 ± 0.7 pA/pF
sIPSC amplitude ([13]; 0.1 μM): 99 ± 26 pA
sIPSC decay ([13]; 0.1 μM): 10 ± 1 ms
tonic current density ([13]; 1 μM): 5.55 ± 1.3 pA/pF
sIPSC amplitude ([13]; 1 μM): 57 ± 7 pA
sIPSC decay ([13]; 1 μM): 24 ± 4 ms
sIPSC frequency ([13]; following zuranolone exposure): no change
EC50 [14]: 184 nM
effects at 22 nuclear hormone receptors [15]: no significant effects
EC50 [16]: 516 nM
tolerability ([17]; oral administration): generally well tolerated
pharmacokinetics following oral administration [17]: predictable pharmacokinetics
EC50 [18]: 118 nM
Emax ([18]; CHO): 556%
EC50 [19]: 430 nM
inhibition of radioligand binding [20]: 87%
EC50 [21]: 135 nM
effects at 8 cardiac ion channels [22]: no significant effects
selectivity for GABAA receptors vs other ion channel and hormone receptors [23]: selective
concentration at 60 min ([24]; 0.3 mg/kg): 22 ng/mL
concentration at 60 min ([24]; 3 mg/kg): 301 ng/mL
concentration at 60 min ([24]; 20 mg/kg): 1470 ng/mL

CN1C(=O)CN=C(c2ccccc2)c2cc(Cl)ccc21 [DZP, diazepam, reference compound]
enhancement of GABA currents ([1]; 100 nM DZP alone, α1β2γ2, 2 μM GABA): 104%
concentration applied alone required to reach 150% effect level [1]: 360 nM
potentiation of current when applied alone ([21]; α4β3δ, DZP alone): did not potentiate

O=S(=O)(O)C1CCNCC1 [P4S, piperidine-4-sulphonic acid]
EC50 ([25]; P4S alone): 45000 nM and 44500 nM
EC50 ([25]; with 200 nM zuranolone): 25200 nM
Emax of P4S ([25]; P4S alone, normalized to maximum current evoked by saturating GABA (100 μM)): 25%
